Results on 6 compounds are retold here after ChEMBL document CHEMBL1122798, “Trypanocidal 1,3-arylene diketone bis(guanylhydrazone)s. Structure-activity relationships among substituted and heterocyclic analogues” (1984).

Format in all cases: functional
Test [1] concerns Mus musculus. As to the kind of experiment: Compound was tested for Trypanocidal Activity in mice at 15 mg/kg; 9/10.
For test [2], the species on record is Mus musculus. As to the kind of experiment: Effective dose against Trypanosoma brucei infection in mice. The essentials:
(§1)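 Female Swiss-Webster mice (20–25 g) were infected ip with 5×10^4 T. brucei EATRO 110 organisms in fresh mouse blood diluted with minimum essential medium. Groups of 5 or 10 received a single ip dose in normal saline (solution or milled suspension, 20 μL/g) 6 h post-infection. Deaths within 72 h were scored as toxic. Survivors aparasitemic at 28 days (tail-blood wet films, phase contrast) counted as cures. ED50 was computed by Bliss/Litchfield–Wilcoxon, excluding toxic dosages.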

The subject of test [3] is Mus musculus. As to the kind of experiment: Compound was tested for Trypanocidal Activity in mice at 100 mg/kg; 0/5.
In test [4] the test system is Mus musculus. The test is described as follows: Compound was tested for Trypanocidal Activity in mice at 10 mg/kg; 10/10.
Test [5] has as its system Mus musculus. As to the kind of experiment: Compound was tested for Trypanocidal Activity in mice at 40 mg/kg; 10/10.
In test [6] the test system is Mus musculus. As to the kind of experiment: Compound was tested for Trypanocidal Activity in mice at 1.5 mg/kg; 0/15.
The subject of test [7] is Mus musculus. The test is described as follows: Compound was tested for Trypanocidal Activity in mice at 4 mg/kg; 11/20.
Test [8] has as its system Mus musculus. As to the kind of experiment: Compound was tested for Trypanocidal Activity in mice at 2.5 mg/kg; 3/20.
Test [9] deals with Mus musculus. The test is described as follows: Compound was tested for Trypanocidal Activity in mice at 25 mg/kg; 8/10.
The subject of test [10] is Mus musculus. As to the kind of experiment: Compound was tested for Trypanocidal Activity in mice at 6 mg/kg; 14/20.
The subject of test [11] is Mus musculus. As to the kind of experiment: Compound was tested for Trypanocidal Activity in mice at 60 mg/kg; 0/5.
The subject of test [12] is Mus musculus. As to the kind of experiment: Compound was tested for Trypanocidal Activity in mice at 40 mg/kg; 0/10.
Test [13] deals with Mus musculus. The test is described as follows: Compound was tested for Trypanocidal Activity in mice at 60 mg/kg; 2/5.
Test [14] has as its system Mus musculus. The test is described as follows: Compound was tested for Trypanocidal Activity in mice at 15 mg/kg; 10/10.
The test system of test [15] is Mus musculus. The test is described as follows: Compound was tested for Trypanocidal Activity in mice at 25 mg/kg; 10/10.
The test system of test [16] is Mus musculus. As to the kind of experiment: Compound was tested for Trypanocidal Activity in mice at 60 mg/kg; toxic deaths; 1/10.
Test [17] concerns Mus musculus. As to the kind of experiment: Compound was tested for Trypanocidal Activity in mice at 4 mg/kg; 10/30.
For test [18], the system named is Mus musculus. The test is described as follows: Compound was tested for Trypanocidal Activity in mice at 2.5 mg/kg; 5/30.
For test [19], the system named is Mus musculus. As to the kind of experiment: Tested for Trypanocidal Activity in mice at 10 mg/kg; 17/20. The essentials: as §1
Test [20] deals with Mus musculus. The test is described as follows: Compound was tested for Trypanocidal Activity in mice at 1.5 mg/kg; 0/20.
The subject of test [21] is Mus musculus. As to the kind of experiment: Compound was tested for Trypanocidal Activity in mice at 6 mg/kg; 14/30.
Test [22] has as its system Mus musculus. The test is described as follows: Compound was tested for Trypanocidal Activity in mice at 25 mg/kg; 0/5.
Test [23] has as its system Mus musculus. The test is described as follows: Compound was tested for Trypanocidal Activity in mice at 40 mg/kg; 0/5.
The test system of test [24] is Mus musculus. As to the kind of experiment: Compound was tested for Trypanocidal Activity in mice at 15 mg/kg; 0/5.
Test [25] relates to Mus musculus. As to the kind of experiment: Compound was tested for Trypanocidal Activity in mice at 2.5 mg/kg; 6/25.
The subject of test [26] is Mus musculus. As to the kind of experiment: Compound was tested for Trypanocidal Activity in mice at 60 mg/kg; 7/10. The essentials:
as §1

The subject of test [27] is Mus musculus. As to the kind of experiment: Compound was tested for Trypanocidal Activity in mice at 40 mg/kg; 9/10.
For test [28], the system named is Mus musculus. The test is described as follows: Compound was tested for Trypanocidal Activity in mice at 4 mg/kg; 24/45.
In test [29] the test system is Mus musculus. As to the kind of experiment: Compound was tested for Trypanocidal Activity in mice at 100 mg/kg; 1/5.
Test [30] relates to Mus musculus. As to the kind of experiment: Compound was tested for Trypanocidal Activity in mice at 10 mg/kg; 22/30.
Test [31] deals with Mus musculus. The test is described as follows: Compound was tested for Trypanocidal Activity in mice at 1.5 mg/kg; 0/10.
For test [32], the system named is Mus musculus. As to the kind of experiment: Compound was tested for Trypanocidal Activity in mice at 6 mg/kg; 32/45.
The subject of test [33] is Mus musculus. The test is described as follows: Compound was tested for Trypanocidal Activity in mice at 15 mg/kg; 3/5.
Test [34] relates to Mus musculus. As to the kind of experiment: Compound was tested for Trypanocidal Activity in mice at 0.1 mg/kg; 1/10.
Test [35] deals with Mus musculus. As to the kind of experiment: Compound was tested for Trypanocidal Activity in mice at 0.4 mg/kg; 24/45.
Test [36] deals with Mus musculus. The test is described as follows: Compound was tested for Trypanocidal Activity in mice at 0.6 mg/kg; 23/25.
Test [37] relates to Mus musculus. The test is described as follows: Compound was tested for Trypanocidal Activity in mice at 6 mg/kg; 10/10.
The subject of test [38] is Mus musculus. As to the kind of experiment: Compound was tested for Trypanocidal Activity in mice at 0.15 mg/kg; 6/20.
For test [39], the system named is Mus musculus. The test is described as follows: Compound was tested for Trypanocidal Activity in mice at 60 mg/kg; 5/5.
The test system of test [40] is Mus musculus. As to the kind of experiment: Compound was tested for Trypanocidal Activity in mice at 0.25 mg/kg; 28/40.
Test [41] deals with Mus musculus. As to the kind of experiment: Compound was tested for Trypanocidal Activity in mice at 100 mg/kg; 5/5.
The subject of test [42] is Mus musculus. As to the kind of experiment: Compound was tested for Trypanocidal Activity in mice at 10 mg/kg; 5/5.
Test [43] deals with Mus musculus. As to the kind of experiment: Compound was tested for Trypanocidal Activity in mice at 2.5 mg/kg; 9/10.
Test [44] deals with Mus musculus. The test is described as follows: Compound was tested for Trypanocidal Activity in mice at 1.5 mg/kg; 19/20.
Test [45] concerns Mus musculus. As to the kind of experiment: Compound was tested for Trypanocidal Activity in mice at 4 mg/kg; 10/10.
The subject of test [46] is Mus musculus. The test is described as follows: Compound was tested for Trypanocidal Activity in mice at 0.06 mg/kg; 0/10.
Test [47] deals with Mus musculus. The test is described as follows: Compound was tested for Trypanocidal Activity in mice at 25 mg/kg; 3/5.
For test [48], the system named is Mus musculus. As to the kind of experiment: Compound was tested for Trypanocidal Activity in mice at 40 mg/kg; 5/5.
Test [49] concerns Mus musculus. The test is described as follows: Compound was tested for Trypanocidal Activity in mice at 150 mg/kg; 3/5.
In test [50] the test system is Mus musculus. The test is described as follows: Compound was tested for Trypanocidal Activity in mice at 1.0 mg/kg; 9/10.

The term ED50 denotes the dose that gives a 50% effect, or the effect in half of the subjects. Read a high ED50 as a need for a large dose.

Regarding `C/C(=N\NC(=N)N)c1cc(C)cc(/C(C)=N/NC(=N)N)c1.Cl`, the Cures/total is on record as 9 in test [1]; 0 in [3]; 10 in [4]; 10 in [5]; 0 in [6]; 11 in [7]. Also, the Cures/total turned out to be 3 in test [8], 8 in [9], 14 in [10] and 0 in test [11]. In [2], this compound yielded an ED50 of 4.1 mg/kg.
Regarding `C/C(=N\NC(=N)N)c1cc(I)cc(/C(C)=N/NC(=N)N)c1.Cl`, the Cures/total in test [12] stood at 0; in test [3], 0; in [13] it was 2.
With `CCO.COc1cc(/C(C)=N/NC(=N)N)cc(/C(C)=N/NC(=N)N)c1.Cl`, in test [14], the “Mice cured (number)” value worked out at 10. Further, the Cures/total stood at 10 in test [15]; 1 in [16]; 10 in test [17]; 5 in test [18]; 17 in [19]; 0 in test [20]. In addition, the Cures/total in [3] is given as 0; in test [5], 10; in [21], 14. This compound yielded an ED50 in test [2] of 5.4 mg/kg.
As for `C/C(=N\NC(=N)N)c1cccc(/C(C)=N/NC(=N)N)c1N.Cl`, the Cures/total in test [22], in test [23] and in test [24] was 0 each time.
With `C/C(=N\NC(=N)N)c1cccc(/C(C)=N/NC(=N)N)c1.Cl` [BIS(GUANYLHYDRAZONE) ;2M HYDROCHLORIDE], the “Mice cured (number)” value in test [14] was 10. Also, the Cures/total in [25] was 6; in test [26], 7; in test [27], 9; in [28], 24; in test [15], 10; in [29], 1. For the same compound, the Cures/total stood at 22 in [30], 0 in test [31] and 32 in test [32]. For the same compound, the ED50 in [2] was determined as 4.2 mg/kg.
Take `CC(=O)NCC(=O)O.N=C(N)c1ccc(/N=N/Nc2ccc(C(=N)N)cc2)cc1` [DIMINAZEN ACETURATE]: the Cures/total in [33] is recorded as 3; in [34], 1; in test [35], 24; in test [36] it was 23; in test [37], 10; in test [38], 6. The Cures/total in [39] came to 5; in test [40], 28; in [41], 5; in test [42] it was 5; in test [43], 9; in [44], 19. Besides, the Cures/total in test [45] is on record as 10; in [46], 0; in [47] it was 3; in [48] it was 5; in [49], 3; in test [50] it was 9. Further, the ED50 in test [2] stood at 0.24 mg/kg.
